Results reported in ChEMBL document CHEMBL1141286, “Benzochromenones from the marine crinoid Comantheria rotula inhibit hypoxia-inducible factor-1 (HIF-1) in cell-based reporter assays and differentially suppress the growth of certain tumor cell lines” (J Nat Prod, 2007).
Calls of active or inactive are those of the source. No cut-off for these calls is given here.

Tests used:
[1] = test system: ACHN; assay: Growth inhibition of human ACHN cells; assay type: functional
[2] = test system: CAKI-1; assay: Growth inhibition of human CAKI1 cells; assay type: functional
[3] = test system: MCF7; assay: Growth inhibition of human MCF7 cells; assay type: functional
[4] = test system: T47D; assay: Inhibition of 1,10-phenanthroline-induced VEGF protein secretion in human T47D cells at 10 uM after 16 hrs by ELISA; assay type: functional, cell-based
In short: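 T47D cells stimulated with 1,10-phenanthroline, compound at 10 μM; secreted VEGF in conditioned media by ELISA, normalized to cell-lysate protein.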

[5] = Inhibition of 1,10-phenanthroline-induced HIF1 activation in T47D cells by TK-luciferase assay; assay type: cell-based; conditions: Homo sapiens
In short: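 HIF-1 reporter (pHRE-TK-Luc) assays in transfected PC-3 or T47D cells; HIF-1 induced by hypoxia or by the hypoxia mimetic 1,10-phenanthroline (10 μM); compounds at half-log concentrations; luciferase activity measured; IC50 from experiments in triplicate.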

[6] = test system: T47D; assay: Growth inhibition of human T47D cells; assay type: functional
[7] = test system: SNB-19; assay: Growth inhibition of human SNB19 cells; assay type: functional
[8] = test system: MDA-MB-231; assay: Growth inhibition of human MDA-MB-231 cells; assay type: functional
[9] = test system: NCI-H23; assay: Growth inhibition of human NCI-H23 cells; assay type: functional
[10] = test system: HOP-92; assay: Growth inhibition of human HOP92 cells; assay type: functional
[11] = test system: HCT-116; assay: Growth inhibition of human HCT116 cells; assay type: functional
[12] = test system: NCI-H460; assay: Growth inhibition of human NCI-H460 cells; assay type: functional
[13] = test system: SK-OV-3; assay: Growth inhibition of human SK-OV3 cells; assay type: functional
[14] = test system: KM12; assay: Growth inhibition of human KM12 cells; assay type: functional
[15] = test system: A549; assay: Growth inhibition of human A549 cells; assay type: functional
[16] = DPPH radical scavenging activity relative to Trolox; assay type: functional; parameters: concentration or dose not given beside the values
In short: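 Compounds were made up as DMSO stocks and diluted in isopropanol to a final 10 μM. Each was mixed with DPPH in isopropanol at 10 μM or 30 μM DPPH, and absorbance was read at 515 nm. Scavenging was calculated as [1 − OD515(compound)/OD515(control)] × 100, then expressed as a percentage of Trolox activity. One experiment was run in triplicate.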

[17] = test system: NCI-H226; assay: Growth inhibition of human NCI-H226 cells; assay type: functional
[18] = test system: EKVX; assay: Growth inhibition of human EKVX cells; assay type: functional
[19] = test system: LOX IMVI; assay: Growth inhibition of human LOXIMVI cells; assay type: functional
[20] = test system: NCI-H322M; assay: Growth inhibition of human NCI-H322M cells; assay type: functional
[21] = test system: SF-295; assay: Growth inhibition of human SF295 cells; assay type: functional
[22] = test system: BT-549; assay: Growth inhibition of human BT549 cells; assay type: functional
[23] = test system: Malme-3M; assay: Growth inhibition of human MALME-3M cells; assay type: functional
[24] = test system: K562; assay: Growth inhibition of human K562 cells; assay type: functional
[25] = test system: RXF 393; assay: Growth inhibition of human RXF393 cells; assay type: functional
[26] = test system: HCC 2998; assay: Growth inhibition of human HCC2998 cells; assay type: functional
[27] = test system: U-251; assay: Growth inhibition of human U251 cells; assay type: functional
[28] = test system: SF-539; assay: Growth inhibition of human SF539 cells; assay type: functional
[29] = test system: M14; assay: Growth inhibition of human M14 cells; assay type: functional
[30] = test system: SF-268; assay: Growth inhibition of human SF268 cells; assay type: functional
[31] = test system: NCI/ADR-RES; assay: Growth inhibition of human NCI/ADR-RES cells; assay type: functional
[32] = test system: DU-145; assay: Growth inhibition of human DU145 cells; assay type: functional
[33] = test system: MDA-MB-435; assay: Growth inhibition of human MDA-MB-435 cells; assay type: functional
[34] = test system: SR; assay: Growth inhibition of human SR cells; assay type: functional
[35] = test system: OVCAR-5; assay: Growth inhibition of human OVACAR5 cells; assay type: functional
[36] = test system: UACC-62; assay: Growth inhibition of human UACC62 cells; assay type: functional
[37] = test system: OVCAR-8; assay: Growth inhibition of human OVACAR8 cells; assay type: functional
[38] = test system: UO-31; assay: Growth inhibition of human UO31 cells; assay type: functional
[39] = test system: PC-3; assay: Growth inhibition of human PC3 cells; assay type: functional
[40] = read-out: Log LC50 (the source's name) (converted)

## COc1cc(O)cc2cc3oc(C)cc(=O)c3c(O)c12
[1]
  GI50: 17 µM
[1]; [40]
  CC50: > 100 µM
[1]; read-out: Log TGI (converted)
  TGI: > 100 µM
[2]
  GI50: 42.7 µM
  LC50: > 100 µM
[2]; read-out: Log TGI (converted)
  TGI: > 100 µM
[3]
  GI50: 31.6 µM
  LC50: > 100 µM
[3]; read-out: Log TGI (converted)
  TGI: > 100 µM
[4]
  Activity: inactive
[5]
  IC50: 0.9 µM
[6]
  GI50: 17.8 µM
  LC50: > 100 µM
[6]; read-out: Log TGI (converted)
  TGI: > 100 µM
[7]
  GI50: 32.4 µM
  LC50: > 100 µM
[7]; read-out: Log TGI (converted)
  TGI: > 100 µM
[8]
  GI50: 17.8 µM
  LC50: > 100 µM
[8]; read-out: Log TGI (converted)
  TGI: > 100 µM
[9]
  GI50: 24.5 µM
[9]; [40]
  CC50: > 100 µM
[9]; read-out: Log TGI (converted)
  TGI: 83.2 µM
[10]
  GI50: 30.9 µM
[10]; [40]
  CC50: > 100 µM
[10]; read-out: Log TGI (converted)
  TGI: > 100 µM
[11]
  GI50: 14.5 µM
[11]; [40]
  CC50: 63.1 µM
[11]; read-out: Log TGI (converted)
  TGI: 30.2 µM
[12]
  GI50: 19.1 µM
[12]; [40]
  CC50: > 100 µM
[12]; read-out: Log TGI (converted)
  TGI: 50.1 µM
[13]
  GI50: 31.6 µM
  LC50: > 100 µM
[13]; read-out: Log TGI (converted)
  TGI: > 100 µM
[14]
  GI50: 18.6 µM
[14]; [40]
  CC50: 85.1 µM
[14]; read-out: Log TGI (converted)
  TGI: 39.8 µM
[15]
  GI50: 29.5 µM
[15]; [40]
  CC50: > 100 µM
[15]; read-out: Log TGI (converted)
  TGI: > 100 µM
[16]
  Activity: 40%
[17]
  GI50: 22.4 µM
[17]; [40]
  CC50: > 100 µM
[17]; read-out: Log TGI (converted)
  TGI: > 100 µM
[18]
  GI50: 37.2 µM
[18]; [40]
  CC50: > 100 µM
[18]; read-out: Log TGI (converted)
  TGI: > 100 µM
[19]
  GI50: 18.2 µM
  LC50: > 100 µM
[19]; read-out: Log TGI (converted)
  TGI: 52.5 µM
[20]
  GI50: 26.9 µM
[20]; [40]
  CC50: > 100 µM
[20]; read-out: Log TGI (converted)
  TGI: 95.5 µM
[21]
  GI50: 30.2 µM
  LC50: > 100 µM
[21]; read-out: Log TGI (converted)
  TGI: > 100 µM
[22]
  GI50: 20.4 µM
  LC50: > 100 µM
[22]; read-out: Log TGI (converted)
  TGI: > 100 µM
[23]
  GI50: 35.5 µM
[23]; [40]
  CC50: > 100 µM
[23]; read-out: Log TGI (converted)
  TGI: 95.5 µM
[24]
  GI50: 14.8 µM
[24]; [40]
  CC50: > 100 µM
[24]; read-out: Log TGI (converted)
  TGI: 49 µM
[25]
  GI50: 20.4 µM
  LC50: > 100 µM
[25]; read-out: Log TGI (converted)
  TGI: 53.7 µM
[26]
  GI50: 24.5 µM
[26]; [40]
  CC50: > 100 µM
[26]; read-out: Log TGI (converted)
  TGI: 64.6 µM
[27]
  GI50: 33.1 µM
  LC50: > 100 µM
[27]; read-out: Log TGI (converted)
  TGI: > 100 µM
[28]
  GI50: 27.5 µM
  LC50: > 100 µM
[28]; read-out: Log TGI (converted)
  TGI: 87.1 µM
[29]
  GI50: 20 µM
  LC50 (50% lethal concentration): > 100 µM
[29]; read-out: Log TGI (converted)
  TGI: 45.7 µM
[30]
  GI50: 30.2 µM
  LC50: > 100 µM
[30]; read-out: Log TGI (converted)
  TGI: > 100 µM
[31]
  GI50: 22.4 µM
  LC50 (concentration killing 50% of cells): > 100 µM
[31]; read-out: Log TGI (converted)
  TGI: > 100 µM
[32]
  GI50: 21.9 µM
[32]; [40]
  CC50: > 100 µM
[32]; read-out: Log TGI (converted)
  TGI: 70.8 µM
[33]
  GI50: 27.5 µM
  LC50: > 100 µM
[33]; read-out: Log TGI (converted)
  TGI: > 100 µM
[34]
  GI50: 15.1 µM
[34]; [40]
  CC50: > 100 µM
[34]; read-out: Log TGI (converted)
  TGI: 41.7 µM
[35]
  GI50: 46.8 µM
  LC50: > 100 µM
[35]; read-out: Log TGI (converted)
  TGI: > 100 µM
[36]
  GI50: 29.5 µM
  LC50 (lethal concentration, 50% cell kill): > 100 µM
[36]; read-out: Log TGI (converted)
  TGI: > 100 µM
[37]
  GI50: 27.5 µM
  LC50: > 100 µM
[37]; read-out: Log TGI (converted)
  TGI: > 100 µM
[38]
  GI50: 5.13 µM
  LC50: > 100 µM
[38]; read-out: Log TGI (converted)
  TGI: 37.2 µM
[39]
  GI50: 32.4 µM
  LC50: > 100 µM
[39]; read-out: Log TGI (converted)
  TGI: > 100 µM
